Calls of active or inactive are those of the source. The rule behind the calls is not given here.
How the values were obtained:
[1] = Oral bioavailability in rhesus monkey at 1 mg/kg; format: ADME, organism-based, Macaca mulatta; details: in vivo
[2] = Fraction unbound in rat plasma at 0.1 uM using [3H]-labeled compound; format: ADME, cell-free
[3] = Fraction unbound in human plasma at 0.1 uM using [3H]-labeled compound; format: ADME, cell-free
Pancreatic islet [4] = experiment: Induction of SST-14 secretion in human pancreatic islets in presence of glucose by ELISA; format: functional, cell-based
In short: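 In the same human islet incubations, SST-14 and glucagon secretion were monitored alongside insulin.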

Mus musculus [5] = experiment: Antidiabetic activity in HFD fed C57BL/6N mouse assessed as increase in circulating active GLP-1 levels at 10 mg/kg, po pretreated for 60 mins measured 5 mins post glucose challenge by OGTT; format: functional, organism-based
In short: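 The SSTR5 antagonist was given orally at 10 mg/kg, alone or combined with des-fluoro sitagliptin at 10 mg/kg, ahead of an oral glucose challenge. Blood was sampled 5 min after glucose for circulating total GLP-1, active GLP-1[7-36] amide and plasma insulin.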

[6] = Solubility of the compound in 10% tween formulation; format: physicochemical
Mus musculus [7] = experiment: Antidiabetic activity in HFD fed C57BL/6N mouse assessed as decrease in blood glucose AUC at 0.03 mg/kg administered as single oral dose pretreated for 60 mins followed by glucose challenge measured after 120 mins by OGTT; format: functional; parameters: scale not given: the % may be the effect or the level left
In short: (§1)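 Oral dose titration (0.03-3 mg/kg) in HFD-fed mice, n=8. Dosing was followed by an oral glucose tolerance test. Net blood glucose AUC was expressed as % reduction versus vehicle, with P values versus vehicle.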

[8] = Drug uptake in C57BL/6N mouse whole blood at 3 mg/kg, po measured at 3 hrs; format: ADME, organism-based; details: read-out: Drug uptake
In short: (§2)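 Whole-blood compound exposure was measured 3 h after oral dosing (0.03-3 mg/kg) in HFD mice run through the OGTT dose titration. Unbound levels were derived using the plasma free fraction.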

[9] = Volume of distribution in rhesus monkey at […], iv or 1 mg/kg, po; format: ADME, organism-based, Macaca mulatta; details: in vivo
[10] = target: Sodium channel protein type 5 subunit alpha (Homo sapiens, UniProt Q14524); experiment: Inhibition of Nav1.5 (unknown origin)
[11] = Volume of distribution in rat at 1 mg/kg, iv or 2 mg/kg, po; format: ADME, organism-based; details: in vivo
Mus musculus [12] = experiment: Antidiabetic activity in HFD fed C57BL/6N mouse assessed as decrease in blood glucose AUC administered as single oral dose pretreated for 60 mins followed by glucose challenge measured after 120 mins by OGTT; details: read-out: MED
[13] = target: Voltage-dependent L-type calcium channel subunit alpha-1C (Homo sapiens, UniProt Q13936); experiment: Inhibition of Cav1.2 (unknown origin)
[14] = Half life in rhesus monkey at […], iv or 1 mg/kg, po; format: ADME, organism-based, Macaca mulatta; details: in vivo
[15] = Drug uptake in C57BL/6N mouse whole blood at 0.3 mg/kg, po measured at 3 hrs; format: ADME, organism-based; details: read-out: Drug uptake; in short: as §2
[16] = Volume of distribution in dog at […], iv or 1 mg/kg, po; format: ADME, organism-based, Canis lupus familiaris; details: in vivo
[17] = Fraction unbound in rhesus monkey plasma at 0.1 uM using [3H]-labeled compound; format: ADME, cell-free, Macaca mulatta
[18] = Half life in rat at 1 mg/kg, iv or 2 mg/kg, po; format: ADME, organism-based; details: in vivo
In short: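 Rat pharmacokinetics after separate intravenous (1 mg/kg) and oral (2 mg/kg) dosing. Clearance is reported in mL/kg/min and half-life in hours. Oral bioavailability is given as F (%).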

[19] = target: Somatostatin receptor type 3 (Homo sapiens, UniProt P32745); experiment: Antagonist activity at human SSTR3 expressed in CHO-K1 cell membranes; format: functional, cell-based
In short: (§3)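 Counter-screen by filtration membrane binding: competitive displacement of radiolabeled SST-28 from cell membranes expressing human SSTR1, SSTR2, SSTR3 or SSTR4. The IC50 is the mean of at least duplicate experiments within a maximal threefold range.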

Cytochrome P450 2C9 = Cytochrome P450 2C9 (Homo sapiens, UniProt P11712); experiment: Inhibition of human CYP2C9; format: ADME
[20] = Unbound plasma concentration in C57BL/6N mouse plasma at 3 mg/kg, po measured at 3 hrs; format: ADME, organism-based; details: in vivo
Pancreatic islet [21] = experiment: Induction of glucose-dependent insulin secretion in human pancreatic islets at 0.5 to 5 uM preincubated for 30 mins with 2 mM glucose followed by compound addition measured after 60 mins by ELISA; format: functional, cell-based
In short: (§4)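 Isolated pancreatic islets from non-diabetic human donors were incubated with compound at 0.5 or 5 µM in 2 mM (G2) or 16 mM (G16) glucose. Insulin secretion was measured against a DMSO control, with P<0.05 significance.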

Mus musculus [22] = experiment: Induction of hypoglycemia in C57BL/6N mouse assessed as decrease in basal blood glucose levels at 3 to 30 mg/kg, po measured over 5 hrs; format: organism-based; details: in vivo
[23] = Drug uptake in C57BL/6N mouse whole blood at 1 mg/kg, po measured at 3 hrs; format: ADME, organism-based; details: read-out: Drug uptake; in short: as §2
[24] = Clearance in dog at […], iv or 1 mg/kg, po; format: ADME, organism-based, Canis lupus familiaris; details: in vivo
Pancreatic islet [25] = experiment: Induction of glucose-dependent insulin secretion in human pancreatic islets at 0.5 to 5 uM preincubated for 30 mins with 16 mM glucose followed by compound addition measured after 60 mins by ELISA; format: functional, cell-based; in short: as §4
[26] = Unbound plasma concentration in C57BL/6N mouse plasma at 0.3 mg/kg, po measured at 3 hrs; format: ADME, organism-based; details: in vivo
[27] = Clearance in rhesus monkey at […], iv or 1 mg/kg, po; format: ADME, organism-based, Macaca mulatta; details: in vivo
Pancreatic islet [28] = experiment: Induction of glucose-dependent insulin secretion in human pancreatic islets at 0.5 and 5 uM preincubated for 30 mins with glucose followed by compound addition measured after 60 mins by ELISA
Mus musculus [29] = experiment: Antidiabetic activity in HFD fed SSTR5 knock-out C57BL/6N mouse assessed as decrease in blood glucose AUC at 0.03 to 3 mg/kg administered as single oral dose pretreated for 60 mins followed by glucose challenge measured after 120 mins by OGTT; format: functional, organism-based
Mus musculus [30] = experiment: Antidiabetic activity in HFD fed C57BL/6N mouse assessed as decrease in blood glucose AUC at 3 mg/kg administered as single oral dose pretreated for 60 mins followed by glucose challenge measured after 120 mins by OGTT; format: functional; parameters: scale not given: the % may be the effect or the level left; in short: as §1
[31] = Oral bioavailability in dog at 1 mg/kg; format: ADME, organism-based, Canis lupus familiaris; details: in vivo
Mus musculus [32] = experiment: Antidiabetic activity in HFD fed C57BL/6N mouse assessed as decrease in blood glucose AUC at 1 mg/kg administered as single oral dose pretreated for 60 mins followed by glucose challenge measured after 120 mins by OGTT; format: functional; parameters: scale not given: the % may be the effect or the level left; in short: as §1
Mus musculus [33] = experiment: Antidiabetic activity in HFD fed C57BL/6N mouse assessed as decrease in blood glucose AUC at 0.3 mg/kg administered as single oral dose pretreated for 60 mins followed by glucose challenge measured after 120 mins by OGTT; format: functional; parameters: scale not given: the % may be the effect or the level left; in short: as §1
Cytochrome P450 2D6 = Cytochrome P450 2D6 (Homo sapiens, UniProt P10635); experiment: Inhibition of human CYP2D6; format: ADME
[34] = target: Somatostatin receptor type 4 (Homo sapiens, UniProt P31391); experiment: Antagonist activity at human SSTR4 expressed in CHO-K1 cell membranes; format: functional, cell-based; in short: as §3
Chain of Somatostatin receptor type 4 (P31391 whole entry): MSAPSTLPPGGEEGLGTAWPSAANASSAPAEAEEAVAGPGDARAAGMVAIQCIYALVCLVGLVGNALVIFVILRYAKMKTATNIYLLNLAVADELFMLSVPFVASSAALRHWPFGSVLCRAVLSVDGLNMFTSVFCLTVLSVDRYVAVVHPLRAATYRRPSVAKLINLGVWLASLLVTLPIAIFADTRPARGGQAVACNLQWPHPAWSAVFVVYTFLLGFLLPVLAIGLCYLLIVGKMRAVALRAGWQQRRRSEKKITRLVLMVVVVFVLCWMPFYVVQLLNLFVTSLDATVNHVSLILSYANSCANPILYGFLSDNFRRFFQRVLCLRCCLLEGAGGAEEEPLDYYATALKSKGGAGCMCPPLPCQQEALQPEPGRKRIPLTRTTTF

Chain of Voltage-dependent L-type calcium channel subunit alpha-1C (Q13936 whole entry): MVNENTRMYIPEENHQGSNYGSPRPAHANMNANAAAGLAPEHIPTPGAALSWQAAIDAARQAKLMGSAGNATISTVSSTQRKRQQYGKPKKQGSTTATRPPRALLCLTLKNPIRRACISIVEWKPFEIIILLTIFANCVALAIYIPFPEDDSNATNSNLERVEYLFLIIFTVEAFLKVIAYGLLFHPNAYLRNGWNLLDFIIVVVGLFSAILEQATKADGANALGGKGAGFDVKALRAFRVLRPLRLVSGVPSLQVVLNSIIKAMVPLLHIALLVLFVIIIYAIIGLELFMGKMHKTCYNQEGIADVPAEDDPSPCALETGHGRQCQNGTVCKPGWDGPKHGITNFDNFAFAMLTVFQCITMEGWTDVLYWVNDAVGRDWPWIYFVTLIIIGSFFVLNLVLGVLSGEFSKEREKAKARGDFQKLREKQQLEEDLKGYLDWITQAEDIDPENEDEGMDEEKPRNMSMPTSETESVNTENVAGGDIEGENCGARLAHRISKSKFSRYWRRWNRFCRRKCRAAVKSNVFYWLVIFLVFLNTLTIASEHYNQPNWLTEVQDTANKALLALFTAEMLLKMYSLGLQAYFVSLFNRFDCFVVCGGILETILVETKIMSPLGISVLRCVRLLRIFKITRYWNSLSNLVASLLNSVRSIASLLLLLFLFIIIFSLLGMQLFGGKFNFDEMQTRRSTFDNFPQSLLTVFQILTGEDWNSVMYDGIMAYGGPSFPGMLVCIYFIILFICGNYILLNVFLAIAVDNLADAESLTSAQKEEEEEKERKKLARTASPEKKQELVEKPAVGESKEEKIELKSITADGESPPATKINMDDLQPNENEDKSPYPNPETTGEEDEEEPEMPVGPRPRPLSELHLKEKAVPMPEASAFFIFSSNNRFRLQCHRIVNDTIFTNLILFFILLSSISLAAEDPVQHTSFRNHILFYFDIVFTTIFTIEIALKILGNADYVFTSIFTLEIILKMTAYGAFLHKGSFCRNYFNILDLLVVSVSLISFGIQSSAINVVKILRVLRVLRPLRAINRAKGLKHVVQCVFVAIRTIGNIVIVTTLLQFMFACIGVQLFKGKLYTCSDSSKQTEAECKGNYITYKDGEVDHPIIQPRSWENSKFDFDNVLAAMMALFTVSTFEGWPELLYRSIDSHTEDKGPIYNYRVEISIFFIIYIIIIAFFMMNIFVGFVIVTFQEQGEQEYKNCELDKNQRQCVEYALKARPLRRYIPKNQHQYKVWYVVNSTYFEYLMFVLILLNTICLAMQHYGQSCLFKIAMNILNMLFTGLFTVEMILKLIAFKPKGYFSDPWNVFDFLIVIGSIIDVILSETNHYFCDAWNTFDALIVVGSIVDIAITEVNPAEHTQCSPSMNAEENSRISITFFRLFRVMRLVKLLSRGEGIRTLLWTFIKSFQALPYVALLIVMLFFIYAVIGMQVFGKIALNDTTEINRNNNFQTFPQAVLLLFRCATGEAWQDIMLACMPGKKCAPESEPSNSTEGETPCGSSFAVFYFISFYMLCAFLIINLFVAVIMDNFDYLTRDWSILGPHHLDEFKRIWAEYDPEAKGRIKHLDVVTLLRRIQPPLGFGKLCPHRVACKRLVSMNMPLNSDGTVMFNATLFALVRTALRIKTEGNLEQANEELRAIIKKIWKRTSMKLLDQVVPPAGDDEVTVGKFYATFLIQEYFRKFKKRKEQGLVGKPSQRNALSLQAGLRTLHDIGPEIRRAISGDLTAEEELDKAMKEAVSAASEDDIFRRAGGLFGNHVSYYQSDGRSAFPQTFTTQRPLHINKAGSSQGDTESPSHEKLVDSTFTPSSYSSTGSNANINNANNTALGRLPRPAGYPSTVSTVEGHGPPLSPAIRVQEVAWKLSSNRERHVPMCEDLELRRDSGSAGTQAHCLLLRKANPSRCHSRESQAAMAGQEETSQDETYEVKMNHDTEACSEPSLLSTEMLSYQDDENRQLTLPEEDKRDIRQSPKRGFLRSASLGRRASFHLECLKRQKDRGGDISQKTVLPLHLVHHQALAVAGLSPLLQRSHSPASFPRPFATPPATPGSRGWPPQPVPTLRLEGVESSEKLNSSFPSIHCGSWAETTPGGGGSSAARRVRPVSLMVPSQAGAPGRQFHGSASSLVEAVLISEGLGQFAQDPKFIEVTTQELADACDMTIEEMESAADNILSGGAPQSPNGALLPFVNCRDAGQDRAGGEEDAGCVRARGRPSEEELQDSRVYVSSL
Chain of Cytochrome P450 2D6 (P10635 whole entry): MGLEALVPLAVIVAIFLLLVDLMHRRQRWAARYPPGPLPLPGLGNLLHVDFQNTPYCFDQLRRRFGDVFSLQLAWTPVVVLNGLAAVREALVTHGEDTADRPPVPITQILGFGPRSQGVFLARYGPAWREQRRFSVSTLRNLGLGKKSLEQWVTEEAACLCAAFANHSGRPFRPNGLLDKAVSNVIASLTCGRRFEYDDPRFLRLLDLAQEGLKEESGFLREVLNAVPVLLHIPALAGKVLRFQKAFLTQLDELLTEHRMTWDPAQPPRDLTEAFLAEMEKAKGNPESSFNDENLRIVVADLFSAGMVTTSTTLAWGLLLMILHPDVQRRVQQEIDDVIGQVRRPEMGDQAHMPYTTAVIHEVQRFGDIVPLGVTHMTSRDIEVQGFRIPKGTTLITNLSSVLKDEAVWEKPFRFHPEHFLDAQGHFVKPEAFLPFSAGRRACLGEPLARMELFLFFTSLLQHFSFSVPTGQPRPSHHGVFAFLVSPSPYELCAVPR
Chain of Somatostatin receptor type 3 (P32745 whole entry): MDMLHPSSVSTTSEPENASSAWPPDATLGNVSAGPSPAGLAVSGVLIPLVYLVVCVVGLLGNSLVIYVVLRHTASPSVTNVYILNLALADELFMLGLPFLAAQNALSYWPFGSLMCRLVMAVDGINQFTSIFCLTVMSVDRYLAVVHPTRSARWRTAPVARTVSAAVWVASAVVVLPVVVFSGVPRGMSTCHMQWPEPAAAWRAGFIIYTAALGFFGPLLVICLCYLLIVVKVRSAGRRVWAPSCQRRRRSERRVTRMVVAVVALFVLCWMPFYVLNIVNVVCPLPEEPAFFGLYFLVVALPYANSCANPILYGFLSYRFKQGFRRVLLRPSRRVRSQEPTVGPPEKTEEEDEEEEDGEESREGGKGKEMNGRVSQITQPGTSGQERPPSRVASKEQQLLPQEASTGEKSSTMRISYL
Chain of Cytochrome P450 2C9 (P11712 whole entry): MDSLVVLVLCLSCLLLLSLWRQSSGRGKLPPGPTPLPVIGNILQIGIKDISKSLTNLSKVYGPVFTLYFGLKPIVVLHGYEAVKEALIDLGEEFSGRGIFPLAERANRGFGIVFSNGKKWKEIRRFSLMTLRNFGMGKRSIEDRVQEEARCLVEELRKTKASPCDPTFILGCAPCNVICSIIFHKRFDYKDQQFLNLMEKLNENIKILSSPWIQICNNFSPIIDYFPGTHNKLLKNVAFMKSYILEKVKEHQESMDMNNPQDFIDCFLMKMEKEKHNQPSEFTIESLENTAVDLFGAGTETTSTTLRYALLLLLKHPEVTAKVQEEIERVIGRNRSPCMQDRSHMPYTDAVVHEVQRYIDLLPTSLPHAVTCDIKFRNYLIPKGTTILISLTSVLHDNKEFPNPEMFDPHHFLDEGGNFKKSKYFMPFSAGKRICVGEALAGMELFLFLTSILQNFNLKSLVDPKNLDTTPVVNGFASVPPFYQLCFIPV

Structure (SMILES): CCOc1cc(CN2CCC3(CC2)CC(=O)N(c2ccc(C(=O)O)cc2)C3)cc(OCC)c1-c1ccc(F)cc1.O=C(O)C(F)(F)F
- bioavailability [1]: 40%
- Fu [2]: 5.7%
- Fu [3]: 2.2%
- Activity (Pancreatic islet [4]): inactive
- Activity (Mus musculus [5]): Active
- solubility [6]: 5300 µg/mL
- Activity (Mus musculus [7]): 23%
- concentration at 3 h [8]: 351 nM
- Vd [9]: 1.39 L/kg
- IC50 [10]: > 15 µM
- Vd [11]: 2.38 L/kg
- minimal effective dose (Mus musculus [12]): 0.1 mg/kg
- IC50 [13]: > 15 µM
- half-life [14]: 2 h
- concentration at 3 h [15]: 34 nM
- Vd [16]: 2.82 L/kg
- Fu [17]: 5.4%
- half-life [18]: 1.9 h
- IC50 [19]: > 10 µM
- IC50 (Cytochrome P450 2C9): > 50 µM
- Cp(f) [20]: 16.1 nM
- Activity (Pancreatic islet [21]): inactive
- Activity (Mus musculus [22]): Non-Toxic
- concentration at 3 h [23]: 131 nM
- clearance [24]: 2.2 mL/min/kg
- Activity (Pancreatic islet [25]): Active
- Cp(f) [26]: 1.6 nM
- clearance [27]: 11.8 mL/min/kg
- Activity (Pancreatic islet [28]): Active
- Activity (Mus musculus [29]): inactive
- Activity (Mus musculus [30]): 84 - 94%
- bioavailability [31]: 72%
- Activity (Mus musculus [32]): 74%
- Activity (Mus musculus [33]): 59%
- IC50 (Cytochrome P450 2D6): > 50 µM
- IC50 [34]: > 10 µM

From ChEMBL document CHEMBL4266056, “Discovery and Pharmacology of a Novel Somatostatin Subtype 5 (SSTR5) Antagonist: Synergy with DPP-4 Inhibition” (ACS Med Chem Lett, 2018)
